Shown is part of a subset that was picked to be rich in hits.
ROMK mod – ROMK potassium channel modulators, primary screen, cell-based, thallium flux, MLSMR library; ATP-sensitive inward rectifier potassium channel 1 (Homo sapiens), P48048; Tet-inducible ROMK, thallium flux fluorescence; actives lie on both sides; B-score at 10 µM; 130,000 compounds, 2% hits; AID 1918, 2009;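 active = signal ratio slope over the read window, or its plate-corrected B-score, at least 3 SD from the plate mean, either direction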;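 note: B-score of the F/F0 ratio slope over 7 to 12 s after thallium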
Target sequence (P48048 whole entry, looked up): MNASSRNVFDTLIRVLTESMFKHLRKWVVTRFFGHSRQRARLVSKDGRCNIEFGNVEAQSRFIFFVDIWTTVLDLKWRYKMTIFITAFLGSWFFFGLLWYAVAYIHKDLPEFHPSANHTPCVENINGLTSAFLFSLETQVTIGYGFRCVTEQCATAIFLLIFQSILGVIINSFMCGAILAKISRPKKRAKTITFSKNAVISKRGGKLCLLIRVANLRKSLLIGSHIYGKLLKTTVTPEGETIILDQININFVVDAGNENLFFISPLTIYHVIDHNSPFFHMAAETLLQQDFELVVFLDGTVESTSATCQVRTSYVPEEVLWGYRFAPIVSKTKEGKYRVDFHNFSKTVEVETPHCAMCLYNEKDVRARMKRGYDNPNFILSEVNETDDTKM
Calb biofilm kill – clotrimazole potentiators killing C. albicans biofilm, primary screen, 4-compound mixtures | inhibition, % at 7.6 µM | 120,000 compounds, 0.02% hits | C. albicans biofilm persisters + clotrimazole, fluorescence viability; primary screen in compound mixtures of four per well | AID 1242, 2008;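 active = inhibition above 30.3% in the primary screen of four-compound pools, then above 30% when the compound was retested; inconclusive = passed the primary limit but could not be retested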;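 note: compounds exposed to preformed 24 h biofilms for 48 h; 0% = untreated biofilm control and 100% = clotrimazole plus chlorhexidine kill blank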
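Assay system: C. albicans biofilms / Medium: RPMI/MOPS medium, pH 7.0 / Schedule: biofilm formation 24 h, compound exposure 48 h, 37 °C / Measured by: Alamar Blue fluorescence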
Pf gametocyte – late stage P. falciparum gametocyte viability inhibitors, primary screen, ATP luminescence, HTS. P. falciparum stage V gametocytes, 24 h. inhibition, % at 10.9 µM. 150,000 compounds, 0.065% hits. AID 743093, 2013;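 active = inhibition above the mean plus 3 SD of compounds within the control limits, set per campaign, cut at about 38% in these data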;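 note: 0% = DMSO wells and 100% = medium only without gametocytes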
ROMK retest – ROMK channel modulator hit retest, confirmation, cell-based, thallium flux, duplicate, resupplied hits; shares compounds with ROMK mod; fluorescence ratio; hits give low values; normalized thallium flux (F/F0 slope) at 10 µM; 3,000 compounds, 54% hits; AID 1917, 2009;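 active = Flux at 10 µM at least 3 SD below or above vehicle control mean in one or both replicates; inconclusive = no clear call, values can overlap the other calls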
* = called active by the depositor; ? = inconclusive; / = not tested or not shown.

SMILES	ROMK mod	Calb biofilm kill	Pf gametocyte	ROMK retest
CC1=C(C)CC(C(=O)Nc2ccc3c(c2)OCO3)C(C(=O)O)C1 (stereo not drawn)	-0.26	8	5	/
CCCCc1cc(=O)oc2cc(O)cc(O)c12	-1	-8	-2	/
CN(Cc1cn[nH]c1-c1ccc(-c2ccccc2)cc1)CC1CCOCC1	/	21	15	/
O=C(CCC1N=C2c3ccccc3N=C(SCc3ccc(Cl)cc3)N2C1=O)NCc1ccco1 (stereo not drawn)	-4.1*	/	/	0.061*
N#C/C(=C/c1ccc(F)cc1)C(N)=S	-3.1*	11	3	0.051*
Cc1cccc(NS(=O)(=O)c2ccc3[nH]c(=O)cc(C(=O)OC(C)C(=O)Nc4ccc([N+](=O)[O-])cc4)c3c2)c1 (stereo not drawn)	-3.1*	10	-8	?
Cc1cccc(-c2oc3ccccc3c2C#CCCO)c1	/	/	5	/
CCCCNc1nc(=S)n(-c2ccccc2)c(C)c1C(C)=O	1	11	/	/
O=C(Nn1cnc2ccccc2c1=O)c1ccc([N+](=O)[O-])cc1	0.054	9	14	/
Cc1nnc(SCc2cccc3ccccc23)n(N)c1=O	/	12	2	/
CCC1Oc2ccc(C)cc2N(CC(=O)N(Cc2ccc(C)o2)C2CCCC2)C1=O (stereo not drawn)	-4.3*	6	4	0.065*
Cc1cc(C)cc(NC(=O)N2CCN(C/C=C/c3ccccc3)CC2)c1	-4.2*	2	2	0.067*
c1ccc(-c2nnc(-c3ccccc3)c(-c3c[nH]c4ccccc34)n2)cc1	/	/	-21	/
CCCn1c(=O)c(Br)cn(-c2ccccc2C)c1=O	0.76	12	-7	/
O=P(COCCOCCOCCOCP(=O)(c1ccccc1)c1ccccc1)(c1ccccc1)c1ccccc1	-0.084	14	/	/
COc1ccc(-c2cnc3n2CCCCC3)cc1	/	30	-4	/
COc1cccc(C2C(C(=O)c3ccco3)=C(O)C(=O)N2CCN(C)C)c1OC (stereo not drawn)	1	5	0	/
COc1cccc(CC2(CO)CCCN(Cc3c(C)cc(C)cc3-n3cccn3)C2)c1 (stereo not drawn)	-3.7*	16	12	0.055*
COc1ccc(Cc2noc(CN(C)CC(O)c3ccccc3)n2)cc1OC (stereo not drawn)	-0.47	17	-13	/
Cc1cc2c3c(c1)C(C)CC(C)(C)N3C(=O)C2=O (stereo not drawn)	3.1*	22	-5	?
CCCCN1C(=O)N(c2nnc(C(C)(C)C)s2)C(O)C1c1ccc(C)cc1 (stereo not drawn)	/	19	-21	/
Cc1cc(NCCN2CCOCC2)n2ncc(-c3ccccc3)c2n1	-0.68	/	-10	/
CN(C)c1ccc(/C=C2\CCC/C(=C\c3ccccc3)C2=O)cc1	/	10	-14	?
Cc1ccc(Cn2c(C3CCCN3c3nc(-c4ccc(F)cc4)cs3)nc3cc(C(F)(F)F)ccc32)cc1 (stereo not drawn)	/	/	0	/
CCCCNC(=O)CCCCCNS(=O)(=O)c1ccc(Br)cc1	-0.65	7	1	/
SMILES	ROMK mod	Calb biofilm kill	Pf gametocyte	ROMK retest
Cc1ccc(NC(=O)C2CC(=O)N(Cc3ccco3)C2)cc1 (stereo not drawn)	0.75	19	8	/
Cc1cccc(N2C(N)=C(C#N)C(C#N)(C#N)C2c2ccccc2)c1 (stereo not drawn)	/	/	-3	0.056*
Cc1ccc(-n2c(O)c(/C=N/NC(=O)C3COc4ccccc4O3)c3ccccc3c2=O)cc1 (stereo not drawn)	-2.7*	13	10	0.052*
Cc1ccc(C2=NN(C(=O)C3CCCO3)C(c3ccco3)C2)cc1 (stereo not drawn)	-1.6	-6	9	/
CCC(C)[C@H](NC(=O)NC(C)C)C(=O)O (stereo partly drawn)	1	25	4	/
Cc1cc(NC(=O)CSCC(=O)N(c2ccc(F)cc2)C(C(=O)NC2CCCCC2)c2ccc(O)c(O)c2)no1 (stereo not drawn)	-1.3	-3	-7	/
CC(C)(C)OC(=O)NCCCCCc1nnc(SCC(=O)Nc2cccc(Cl)c2)o1	-4.9*	/	-5	0.064*
O=C(/C=C/c1cccc(F)c1)c1ccc(N2CCOCC2)cc1	/	17	-26	/
CN1CCN(S(=O)(=O)c2ccc3c(c2)OCCO3)CC1	2.1	/	/	/
CCOc1ccccc1NC(=O)/C(C#N)=C/c1c(C)nn(-c2ccc(F)cc2)c1Cl	/	11	-13	/
CCNc1nc(NC(C)(C)C)nc(N2CCCCC2)n1	-1	1	/	/
CC1CCCCN1C(=O)Cn1cc(C=O)c2ccccc21 (stereo not drawn)	-1.1	6	4	/
CC(C(Sc1ccccc1N)c1ccccc1)[N+](=O)[O-] (stereo not drawn)	-5.1*	11	7	0.042*
CC(C)(C)N1CC2(c3ccccc3)CN(C(C)(C)C)CC(c3ccccc3)(C1)C2=O	3*	/	/	0.075
O=c1c2cc(Br)ccc2nc(-c2ccc([N+](=O)[O-])cc2)n1O	1.1	18	16	/
CS(=O)(=O)Nc1ccc(C(=O)N2CC(=O)Nc3ccccc32)cc1	/	/	4	/
COc1ccc(CC(=O)Nc2cccc(-c3nnc(-c4ccc(C)cc4)o3)c2)cc1OC	0.36	/	13	/
C#Cc1cccc(NC(=O)c2ccc(Cl)cc2Cl)c1	/	10	/	/
CCC1ON(c2ccccc2)C2c3nc4ccccc4n3CC12 (stereo not drawn)	/	4	/	/
COc1cc(/C=C2\SC(=S)N(c3cccnc3)C2=O)ccc1O	/	16	11	/
CC[n+]1c(/C=C/Nc2ccccc2)oc2ccc(OC)cc21	0.21	14	-16	/
Cc1ccc(C2(CCNS(=O)(=O)c3ccc(C)cc3)CCOC(C(C)C)C2)cc1 (stereo not drawn)	/	17	/	0.061*
c1ccc(Oc2nc(Oc3ccccc3)nc(N3CCOCC3)n2)cc1	-3.6*	/	10	?
CSc1nc(-c2cccs2)c(C#N)c(=O)[nH]1	/	11	21	/
O=C(Nc1ccc(S(=O)(=O)Nc2ncccn2)cc1)C1=NN(c2ccccc2)C(=O)CC1	/	28	19	/
SMILES	ROMK mod	Calb biofilm kill	Pf gametocyte	ROMK retest
CCn1cc(C(=O)OCC(=O)c2cc(C)n(-c3ccccc3)c2C)c(=O)c2ccc(C)nc21	-0.36	-3	8	/
O=C(CN(C1CCCCC1)S(=O)(=O)c1ccc(F)cc1)NCCCO	0.1	/	/	/
CCCCOc1ccc(Br)cc1CSC(=N)N	-4*	10	8	0.057*
CC(C)(C)NC(=S)NC(=O)C12CC3CCC(CC(C3)C1)C2	/	13	-1	/
O=c1c2ccccc2c(/C=N/c2nnc(Cc3ccccc3)s2)c(O)n1-c1ccc(Cl)cn1	-4.3*	19	-14	0.06*
Cc1cccc(C)c1N=Cc1c(O)n(-c2nccs2)c(=O)c2ccccc12	/	23	/	/
COc1ccc(C(=O)Nc2ccccc2C(=O)O)cc1Cl	0.063	7	5	/
O=C(CCCSc1nc2ccccc2c(=O)[nH]1)c1ccc(F)cc1	-0.0085	3	16	/
CSCCC1COC(c2cccs2)=N1 (stereo not drawn)	1.5	19	5	/
CC(C)c1[nH]nc2c1C(c1cccs1)C(C#N)=C(N)O2 (stereo not drawn)	-5.7*	16	26	0.058*
COc1cc(C2C(C#N)=C(N)Oc3cc4c(cc32)OCO4)cc(OC)c1OC (stereo not drawn)	4.7*	8	3	0.083
COc1ccccc1/C=C/CN1CCCC(CCC(=O)NCc2ccc(F)c(F)c2)C1 (stereo not drawn)	-1.8	19	10	/
COc1ccc(C(=O)C2CCCN(S(=O)(=O)c3cccnc3)C2)c(C)c1 (stereo not drawn)	-8.6*	13	1	0.075
COc1ccc(OC)c(-n2c(=S)[nH]c3c(sc(=S)n3-c3ccccc3)c2=O)c1	0.18	10	15	/
O=C(C1CCCO1)N1N=C(c2ccc(Br)cc2)CC1c1ccco1 (stereo not drawn)	-3.4*	15	-10	0.058*
COc1ccc(OC)c(NC(=O)c2ccc(OC3CSC3)cc2)c1	0.29	18	12	/
O=C(COC(=O)c1cc(=O)[nH]c2ccccc12)Nc1nc(-c2ccc(F)cc2)cs1	/	/	23	/
